The text below walks through data of paper PMC6092455 (International Journal for Parasitology: Drugs and Drug …, 2018).

Entries after “also recorded” stand apart in the source; their conditions may differ. Some results are limits rather than exact numbers.

For data set [1], the target named is T1, B. divergens proteasome β5 subunit (chymotrypsin-like activity) (Babesia divergens, UniProt A0AAD9GDK3).
T1 sequence (A0AAD9GDK3 69-280): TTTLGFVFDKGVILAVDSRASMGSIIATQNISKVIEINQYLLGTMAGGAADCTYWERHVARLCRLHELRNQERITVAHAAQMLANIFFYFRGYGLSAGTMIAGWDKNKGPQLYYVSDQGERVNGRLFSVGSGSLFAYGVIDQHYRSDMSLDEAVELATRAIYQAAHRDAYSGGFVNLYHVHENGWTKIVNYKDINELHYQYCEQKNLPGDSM
Briefly: Suc-LLVY-AMC proteasome activity assay with B. divergens crude cell lysates. The data set is classed as biochemical. The settings on record: for inhibition at 1 µM: read-out: Reduction of Suc-LLVY-AMC measured activity. In short, it runs like this: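 Crude lysate made from B. divergens-infected RBCs (~15% parasitemia): saponin lysis, PBS washes, sonication in 20 mM HEPES pH 8.0, 1 µM E64, 0.03% SDS, 1 mM ATP; pooled from 10 cultures. Lysate pre-incubated 30 min at 37 °C with 1 µM test compound. Then 10 µM Suc-LLVY-AMC added; fluorescence 360/465 nm read every 1 min for 1 h at 37 °C. Run in triplicate.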

The next data set deals with HeLa cells. Kind of data set: Cell toxicity assay, HeLa cells. The class given is cell-based, human. The settings on record: for IC50: Homo sapiens, HeLa, 48 h, read-out: IC50 values, HeLa cells, 48 h, AlamarBlue.
The test system of another data set is PMJ2R mouse macrophages. Kind of data set: Cell viability assay, PMJ2R mouse macrophages. The settings on record: 200 nM, 48 h. The class given is cell-based. In short, it runs like this: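 PMJ2R macrophages grown in RPMI 1640 with gentamicin, amphotericin B and 10% heat-inactivated FCS. Serially diluted test compound added to cultures, with 0.004% DMSO in medium as control. Medium changed every 12 h; 48 h at 37 °C, 5% CO₂. Calcein AM (live) and ethidium homodimer III (dead) staining, counted by flow cytometry. Triplicate cultures; mean ± SD; unpaired t-test.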

Data set [2] concerns B. microti. Briefly: Treatment of B. microti infected mice. The data set is classed as in vivo, Babesia microti. In outline:
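Six female BALB/c mice (~20 g) infected i.p. with 150 µl B. microti-infected blood (50% parasitemia, ~800 × 10⁶ infected RBCs). Dosed i.p. daily from 1 to 7 DPI with test compound at 0.75 mg/kg in PBS or with vehicle (150 µl; three mice each). Activity and appearance observed. Parasitemia counted daily to 15 DPI on tail-snip thin smears. AUC (Riemann sums), Cmax and Tmax compared by t-test.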

In data set [3] the test system is B. microti. Briefly: Pre-treatment of B. microti infected red blood cells prior to mouse infection. Particulars: infected blood pre-treated with 400 nM for 1 h. The class given is in vivo, Babesia microti. In outline: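 Infected blood pooled from three B. microti-infected mice (50% parasitemia). Exposed to test compound at 400 nM final, or to matching DMSO, for 1 h at 37 °C, 5% CO₂. Then injected i.p. (150 µl, 800 × 10⁶ infected RBCs) into three treated and three control BALB/c mice. Parasitemia counted daily for 8 DPI on Diff-Quik thin smears; Cmax and Tmax calculated in R.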

For data set [4], the system named is B. microti. Briefly: Parasitemia in B. microti infected mice treated on 5 and 6 DPI. The data set is classed as in vivo, Babesia microti. The settings on record: BALB/c mice, 0.75 mg/kg i.p. on 5 and 6 DPI. In outline:
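Eight female BALB/c mice infected i.p. with B. microti-infected blood (150 µl, 50% parasitemia, ~800 × 10⁶ infected RBCs). Test compound at 0.75 mg/kg in PBS, or vehicle, given i.p. on 5 and 6 DPI (four mice per group). Parasitemia read as percent from thin blood smears taken by tail snip; blood collected on 7 DPI.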

For data set [5], the system named is B. microti proteasome (chymotrypsin-like activity). Kind of data set: Suc-LLVY-AMC activity assay on B. microti lysates from treated mice. The data set is classed as in vivo, Babesia microti. Particulars: mice treated 0.75 mg/kg on 5 and 6 DPI, pooled blood collected 7 DPI.
The conditions of data set [6]: rats; ref Yang et al., 2011; cited from earlier work.
[7] abbreviates: BALB/c mice, 0.75 mg/kg i.p. daily 1-7 DPI.

Turning to `CC(C)C[C@H](NC(=O)[C@H](Cc1ccccc1)NC(=O)c1cnccn1)B(O)O` [Bortezomib, bortezomib], the inhibition at 1 µM in data set [1] was 96%. Further, the concentration for half-maximal inhibition (IC50) with HeLa cells amounted to 0.007 ± 0.001 µM.
Consider `CC(C)C[C@H](NC(=O)[C@H](CCc1ccccc1)NC(=O)CN1CCOCC1)C(=O)N[C@@H](Cc1ccccc1)C(=O)N[C@@H](CC(C)C)C(=O)[C@@]1(C)CO1` [Carfilzomib], for which the “Reduction of Suc-LLVY-AMC measured activity” value in data set [1] (1 μM inhibitor, pilot experiments (data not shown)) is “completely inhibiting this activity”. Further, in data set [1], the inhibition at 1 µM was greater than 90%. For the same compound, the 50% inhibitory concentration (IC50) with HeLa cells was found to be 0.059 ± 0.036 µM. The “Fold more potent against B. divergens compared to HeLa” value with HeLa cells (ratio of IC50 values HeLa / B. divergens ex vivo culture) is recorded as 2–3.5 fold. In the data set on PMJ2R mouse macrophages, the “Toxicity to PMJ2R macrophages” value was “did not show any toxicity; also recorded: did not affect cell viability”. Further, the “Survival rate of PMJ2R cells” value in the data set with PMJ2R mouse macrophages (medium changed every 12 h) stood at 71.1%. Moreover, in the data set with B. microti [2] (setting [7]), the “Adverse effects on spontaneous activity and physical appearance of mice” value is given as “no adverse effects”; the “Peak parasitemia levels and area under curve (AUC) compared to PBS” value was “significantly reduced”. For the same compound, the “Microscopic appearance of non-parasited RBCs” value with B. microti [2] (BALB/c mice, 0.75 mg/kg i.p. daily 1-7 DPI (data not shown)) is listed as “did not change”. The “Parasitemia on 5, 6 and 7 DPI compared to untreated control” value in the data set on B. microti [2] (daily intra-peritoneal treatment of infected mice) is listed as “lower parasitemia”. Also, the “Reduction of Cmax (parasitemia) on Tmax (7 DPI) compared to control group” value in the data set with B. microti [3] came out at 31.2%. The “Parasite load (parasitemia, mean) at 5 DPI” value in the data set with B. microti [4] (5 DPI) worked out at 47.4 ± 6.3%. For the same compound, the “Parasite load (parasitemia, mean) at 7 DPI” value in the data set with B. microti [4] (7 DPI) came out at 41.5 ± 2.9%. For the same compound, in data set [5], the “Reduction of Suc-LLVY-AMC activity in B. microti lysates compared to untreated control” value was 33%. In data set [6], the Plasma clearance was 195 to 319 mL/min/kg; the Terminal half-life is 5 to 20 min; the Tissue distribution result is “rapid and wide tissue distribution”.
